Measurements taken from ChEMBL document CHEMBL3400032 (Bioorg Med Chem, 2015).

Assays:
[1] = Drug metabolism in human liver S9 fraction assessed as compound remaining at 1 uM after 30 mins by HPLC/MS/MS analysis relative to control; assay type: ADME, subcellular; settings: read-out: Stability
Summary of the method: (§1)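 Test compound at 1 µM final, incubated 30 min at 37 °C in serum, or in S9 mix (50 mM potassium phosphate pH 7.4, 3 mM NADPH, 1 mg protein/mL pooled male SD rat or human liver S9). Preincubated 5 min at 37 °C, compound added in acetonitrile–water (1:1), stopped with ice-cold acetonitrile, centrifuged, filtered, parent and carboxylate hydrolysate quantified by HPLC-MS/MS.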

[2] = Drug metabolism in Sprague-Dawley rat liver S9 fraction assessed as compound remaining at 1 uM after 30 mins by HPLC/MS/MS analysis relative to control; assay type: ADME, subcellular; settings: read-out: Stability; summary of the method: as §1
[3] = Permeability of the compound at pH 7.4 by PAMPA; assay type: ADME; settings: read-out: permeability
[4] = Drug metabolism in human serum assessed as compound remaining at 1 uM after 30 mins by HPLC/MS/MS analysis relative to control; assay type: ADME, cell-free; settings: read-out: Stability; summary of the method: as §1
[5] = Drug metabolism in human liver S9 fraction assessed as metabolite 3 formation at 1 uM after 30 mins by HPLC/MS/MS analysis relative to control; assay type: ADME, subcellular; settings: s9, 0.5 h; summary of the method: as §1
Serum [6] = experiment: Drug metabolism in rat serum assessed as 2-(3-aminopiperidin-1-yl)-3-(2-chlorobenzyl)-5-methyl-4-oxo-4,5-dihydro-3H-imidazo[4,5-c]quinoline-7-carboxylic acid formation at 1 uM after 30 mins by HPLC/MS/MS analysis relative to control; assay type: ADME, cell-free; settings: 0.5 h; summary of the method: as §1
[7] = Drug metabolism in Sprague-Dawley rat liver S9 fraction assessed as 2-(3-aminopiperidin-1-yl)-3-(2-chlorobenzyl)-5-methyl-4-oxo-4,5-dihydro-3H-imidazo[4,5-c]quinoline-7-carboxylic acid formation at 1 uM after 30 mins by HPLC/MS/MS analysis relative to control; assay type: ADME, subcellular; settings: s9, 0.5 h; summary of the method: as §1
[8] = Plasma concentration in rat at 10 mg/kg, po after 6 hrs; assay type: ADME, organism-based; parameters: dose 10 mg/kg, route oral
Summary of the method: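 Rats dosed orally with prodrug; plasma levels of prodrug and carboxylate active metabolite measured over time, limit of quantification 1.0 ng/mL.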

[9] = Drug metabolism in rat serum assessed as compound remaining at 1 uM after 30 mins by HPLC/MS/MS analysis relative to control; assay type: ADME, cell-free; settings: read-out: Stability; summary of the method: as §1
Rattus norvegicus = experiment: Oral bioavailability in rat assessed as 2-(3-aminopiperidin-1-yl)-3-(2-chlorobenzyl)-5-methyl-4-oxo-4,5-dihydro-3H-imidazo[4,5-c]quinoline-7-carboxylic acid level at 10 mg/kg; assay type: ADME, organism-based; settings: in vivo
Serum [10] = experiment: Drug metabolism in human serum assessed as 2-(3-aminopiperidin-1-yl)-3-(2-chlorobenzyl)-5-methyl-4-oxo-4,5-dihydro-3H-imidazo[4,5-c]quinoline-7-carboxylic acid formation at 1 uM after 30 mins by HPLC/MS/MS analysis relative to control; assay type: ADME, cell-free; settings: 0.5 h; summary of the method: as §1
[11] = Permeability of the compound at pH 5 by PAMPA; assay type: ADME; settings: read-out: permeability
[12] = Drug metabolism in Sprague-Dawley rat liver S9 fraction assessed as 2-(3-aminopiperidin-1-yl)-3-(2-chlorobenzyl)-5-methyl-4-oxo-4,5-dihydro-3H-imidazo[4,5-c]quinoline-8-carboxylic acid formation at 1 uM after 30 mins by HPLC/MS/MS analysis relative to control; assay type: ADME, subcellular; settings: s9, 0.5 h; summary of the method: as §1
Serum [13] = experiment: Drug metabolism in human serum assessed as 2-(3-aminopiperidin-1-yl)-3-(2-chlorobenzyl)-5-methyl-4-oxo-4,5-dihydro-3H-imidazo[4,5-c]quinoline-8-carboxylic acid formation at 1 uM after 30 mins by HPLC/MS/MS analysis relative to control; assay type: ADME, cell-free; settings: 0.5 h; summary of the method: as §1
Serum [14] = experiment: Drug metabolism in rat serum assessed as 2-(3-aminopiperidin-1-yl)-3-(2-chlorobenzyl)-5-methyl-4-oxo-4,5-dihydro-3H-imidazo[4,5-c]quinoline-8-carboxylic acid formation at 1 uM after 30 mins by HPLC/MS/MS analysis relative to control; assay type: ADME, cell-free; settings: 0.5 h; summary of the method: as §1
Liver microsome [15] = experiment: Clearance in human liver microsomes assessed per mg protein
[16] = Volume of distribution at steady state in rat at 3 mg/kg, iv; assay type: ADME, organism-based; parameters: route intravenous, dose 3 mg/kg; settings: in vivo, read-out: Vdss
[17] = Half life in rat at 3 mg/kg, iv; assay type: ADME, organism-based; parameters: dose 3 mg/kg, route intravenous; settings: in vivo
Liver microsome [18] = experiment: Clearance in Sprague-Dawley rat liver microsomes assessed per mg protein
[19] = Clearance in rat at 3 mg/kg, iv; assay type: ADME, organism-based; parameters: dose 3 mg/kg, route intravenous; settings: in vivo
[20] = AUC in rat at 3 mg/kg, iv; assay type: ADME, organism-based; parameters: dose 3 mg/kg, route intravenous; settings: plasma
[21] = Half life in rat at 1 mg/kg, iv; assay type: ADME, organism-based; parameters: dose 1 mg/kg, route intravenous; settings: in vivo
[22] = AUC in rat at 1 mg/kg, iv; assay type: ADME, organism-based; parameters: dose 1 mg/kg, route intravenous; settings: plasma
[23] = Volume of distribution at steady state in rat at 1 mg/kg, iv; assay type: ADME, organism-based; parameters: dose 1 mg/kg, route intravenous; settings: in vivo, read-out: Vdss
[24] = Clearance in rat at 1 mg/kg, iv; assay type: ADME, organism-based; parameters: dose 1 mg/kg, route intravenous; settings: in vivo
[25] = Drug metabolism in human liver S9 fraction assessed as 2-(3-aminopiperidin-1-yl)-3-(2-chlorobenzyl)-5-methyl-4-oxo-4,5-dihydro-3H-imidazo[4,5-c]quinoline-8-carboxylic acid formation at 1 uM after 30 mins by HPLC/MS/MS analysis relative to control; assay type: ADME, subcellular; settings: s9, 0.5 h; summary of the method: as §1

Row | Compound | remaining at 0.5 h, 1 µM [1] | remaining at 0.5 h, 1 µM [2] | Papp [3] | remaining at 0.5 h, 1 µM [4] | remaining at 0.5 h, 1 µM [9] | Papp [11] | Drug metabolism [12] | Drug metabolism (Serum [13]) | Drug metabolism (Serum [14]) | Drug metabolism [25] | other results
1 | COC(=O)c1ccc2c3nc(N4CCC[C@@H](N)C4)n(Cc4ccccc4Cl)c3c(=O)n(C)c2c1.Cl | > 99% | 70% | 41.4 ×10⁻⁶ cm/s | 92% | 8.4% | 36.2 ×10⁻⁶ cm/s |  |  |  |  | Drug metabolism [5]: metabolite_detected; Drug metabolism (Serum [6]): metabolite_detected; Drug metabolism [7]: metabolite_detected; concentration at 6 h [8]: < 1 ng/mL; F (Rattus norvegicus): 90%; Drug metabolism (Serum [10]): metabolite_detected
2 | C[C@@H]1CN(CCOC(=O)c2ccc3c(c2)c2nc(N4CCC[C@@H](N)C4)n(Cc4ccccc4Cl)c2c(=O)n3C)C[C@H](C)O1.Cl | 22% | 30% | 18 ×10⁻⁶ cm/s | < 0.5% | 92% | 10.1 ×10⁻⁶ cm/s | metabolite_detected | metabolite_detected | metabolite_detected |  | 
3 | Cn1c(=O)c2c(nc(N3CCC[C@@H](N)C3)n2Cc2ccccc2Cl)c2ccc(C(=O)O)cc21 |  |  | < 0.1 ×10⁻⁶ cm/s |  |  | < 0.1 ×10⁻⁶ cm/s |  |  |  |  | CLH (Liver microsome [15]): < 10 µL/min/mg; Vd [16]: 4.5 L/kg; half-life [17]: 0.6 h; CLH (Liver microsome [18]): < 10 µL/min/mg; clearance [19]: 181 mL/min/kg; AUC [20]: 276 ng·h/mL
4 | Cn1c(=O)c2c(nc(N3CCC[C@@H](N)C3)n2Cc2cc(F)ccc2Cl)c2ccc(C(=O)O)cc21 |  |  |  |  |  |  |  |  |  |  | half-life [21]: 8.3 h; AUC [22]: 99.9 ng·h/mL; Vd [23]: 31.5 L/kg; clearance [24]: 167 mL/min/kg
5 | Cl.Cn1c(=O)c2c(nc(N3CCC[C@@H](N)C3)n2Cc2ccccc2Cl)c2cc(C(=O)OCCCN3CCOCC3)ccc21 | 48% | 78% | 3.4 ×10⁻⁶ cm/s | 7% | 76% | < 0.1 ×10⁻⁶ cm/s | metabolite_detected | metabolite_detected | metabolite_detected | metabolite_detected | 
6 | Cl.Cn1c(=O)c2c(nc(N3CCC[C@@H](N)C3)n2Cc2ccccc2Cl)c2cc(C(=O)OCCN3CCOCC3)ccc21 | 37% | > 99% | 7.1 ×10⁻⁶ cm/s | 6.8% | 50% | 0.9 ×10⁻⁶ cm/s | metabolite_detected | metabolite_detected | metabolite_detected | metabolite_detected | 
7 | CN(C)CCOC(=O)c1ccc2c(c1)c1nc(N3CCC[C@@H](N)C3)n(Cc3ccccc3Cl)c1c(=O)n2C.Cl | > 99% | > 99% | 0.6 ×10⁻⁶ cm/s | < 0.5% | 97% | < 0.1 ×10⁻⁶ cm/s | metabolite_detected | metabolite_detected | metabolite_detected | metabolite_detected | 
